From ChEMBL document CHEMBL1157630, “A class of novel Schiff's bases: Synthesis, therapeutic action for chronic pain, anti-inflammation and 3D QSAR analysis” (2010)

Assays:
Type in all cases: functional
[1] = system: Mus musculus; test: Analgesic activity in ICR mouse assessed as increase in pain threshold variation at 0.2 umol/kg, ip administered as single dose measured after 60 mins by tail flick test
In short: (§1)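 Mice were housed 12/12 h light/dark at 21 ± 2 °C for one day, then given a single dose. Tail-flick basal threshold was read four times, then every 30 min up to 180 min, with a 10 s cut-off. PTV = (post-dose threshold − basal)/basal. n = 12, mean ± SD%, one-way ANOVA against saline vehicle at each time point.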

[2] = system: Mus musculus; test: Analgesic activity in ICR mouse assessed as increase in pain threshold variation at 2 umol/kg, ip administered as single dose measured after 150 mins by tail flick test; settings: in the assay text read “po administered” for “ip administered”; in short: as §1
[3] = system: Mus musculus; test: Analgesic activity in ICR mouse assessed as increase in pain threshold variation at 20 umol/kg, po administered as single dose measured after 120 mins by tail flick test
In short: (§2)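 Tail-flick test in mice housed 12/12 h light/dark at 21 ± 2 °C for one day. A single oral dose of 20 µmol/kg was given in 0.2 ml normal saline; vehicle controls got saline alone. Basal threshold was measured four times, then every 30 min to 180 min, with a 10 s cut-off. PTV = (post − basal)/basal. n = 12, mean ± SD%, one-way ANOVA.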

[4] = system: Mus musculus; test: Analgesic activity in ICR mouse assessed as increase in pain threshold variation at 20 umol/kg, po administered as single dose measured after 30 mins by tail flick test; in short: as §2
[5] = system: Mus musculus; test: Analgesic activity in ICR mouse assessed as increase in pain threshold variation at 2 umol/kg, ip administered as single dose measured after 120 mins by tail flick test; settings: in the assay text read “po administered” for “ip administered”; in short: as §1
[6] = system: Mus musculus; test: Analgesic activity in ICR mouse assessed as increase in pain threshold variation at 0.2 umol/kg, ip administered as single dose measured after 30 mins by tail flick test; in short: as §1
[7] = system: Mus musculus; test: Analgesic activity in ICR mouse assessed as increase in pain threshold variation at 0.2 umol/kg, ip administered as single dose measured after 150 mins by tail flick test; settings: in the assay text read “po administered” for “ip administered”; in short: as §1
[8] = system: Mus musculus; test: Analgesic activity in ICR mouse assessed as increase in pain threshold variation at 20 umol/kg, po administered as single dose measured after 90 mins by tail flick test; in short: as §2
[9] = system: Mus musculus; test: Analgesic activity in ICR mouse assessed as increase in pain threshold variation at 2 umol/kg, ip administered as single dose measured after 90 mins by tail flick test; settings: in the assay text read “po administered” for “ip administered”; in short: as §1
[10] = system: Mus musculus; test: Analgesic activity in ICR mouse assessed as increase in pain threshold variation at 2 umol/kg, ip administered as single dose measured after 30 mins by tail flick test; settings: in the assay text read “po administered” for “ip administered”; in short: as §1
[11] = system: Mus musculus; test: Analgesic activity in ICR mouse assessed as increase in pain threshold variation at 0.2 umol/kg, ip administered as single dose measured after 180 mins by tail flick test; settings: in the assay text read “po administered” for “ip administered”; in short: as §1
[12] = system: Mus musculus; test: Analgesic activity in ICR mouse assessed as increase in pain threshold variation at 20 umol/kg, po administered as single dose measured after 150 mins by tail flick test; in short: as §2
[13] = system: Mus musculus; test: Analgesic activity in ICR mouse assessed as increase in pain threshold variation at 0.2 umol/kg, ip administered as single dose measured after 90 mins by tail flick test; in short: as §1
[14] = system: Mus musculus; test: Antiinflammatory activity in ICR mouse assessed as inhibition of xylene-induced ear edema at 5 umol/kg, po
In short: (§3)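 Male ICR mice (20 ± 2 g), 12 per group, were dosed orally: test agents as suspensions in normal saline, aspirin in CMC. After 30 min, 0.03 ml xylene was applied to both surfaces of the right ear, with the left ear as control. After 2 h the mice were killed, 8 mm ear discs were weighed, and edema was taken as right minus left weight.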

[15] = system: Mus musculus; test: Analgesic activity in ICR mouse assessed as increase in pain threshold variation at 0.2 umol/kg, ip administered as single dose measured after 120 mins by tail flick test; in short: as §1
[16] = system: Mus musculus; test: Analgesic activity in ICR mouse assessed as increase in pain threshold variation at 20 umol/kg, po administered as single dose measured after 60 mins by tail flick test; in short: as §2
[17] = system: Mus musculus; test: Analgesic activity in ICR mouse assessed as increase in pain threshold variation at 2 umol/kg, ip administered as single dose measured after 60 mins by tail flick test; settings: in the assay text read “po administered” for “ip administered”; in short: as §1
[18] = system: Mus musculus; test: Antiinflammatory activity in ICR mouse assessed as inhibition of xylene-induced ear edema at 10 umol/kg, po; in short: as §3
[19] = system: Mus musculus; test: Analgesic activity in ICR mouse assessed as increase in pain threshold variation at 20 umol/kg, po administered as single dose measured after 180 mins by tail flick test; in short: as §2
[20] = system: Mus musculus; test: Analgesic activity in ICR mouse assessed as increase in pain threshold variation at 2 umol/kg, ip administered as single dose measured after 180 mins by tail flick test; in short: as §1
[21] = system: Mus musculus; test: Antiinflammatory activity in ICR mouse assessed as inhibition of xylene-induced ear edema at 20 umol/kg, po; in short: as §3

| Structure (SMILES) | Activity [3] [%] | Activity [4] [%] | Activity [8] [%] | Activity [12] [%] | inhibition in vivo at 5 µmol/kg [14] [%] | Activity [16] [%] | inhibition in vivo at 10 µmol/kg [18] [%] | Activity [19] [%] | inhibition in vivo at 20 µmol/kg [21] [%] | further results |
| --- | --- | --- | --- | --- | --- | --- | --- | --- | --- | --- |
| COC(=O)[C@H](C)/N=C/C=C/N[C@@H](C)C(=O)OC | 53.33 | 32.26 | 48.4 | 44.71 | 14.8 | 32.49 | 41.9 | 42.29 | 53.1 | Activity [1]: 16.79%; Activity [2]: 28.25%; Activity [5]: 35.87%; Activity [6]: 12.24%; Activity [7]: 20.27%; Activity [9]: 30.94%; Activity [10]: 24.58%; Activity [11]: 18.8%; Activity [13]: 17.41%; Activity [15]: 22.08%; Activity [17]: 25%; Activity [20]: 27.31% |
| COC(=O)[C@H](C)N | 11.55 | 7.37 | 12.02 | 11.01 |  | 12.66 |  | 11.44 |  |  |
| CCC(C)[C@H](/N=C/C=C/N[C@H](C(=O)OC)C(C)CC)C(=O)OC (some centres not stated) | 41.65 | 18.66 | 34.31 | 34.89 | 48.9 | 19.68 | 68 | 32.75 | 77.6 |  |
| COC(=O)[C@H](CC(C)C)/N=C/C=C/N[C@@H](CC(C)C)C(=O)OC | 45.12 | 26.52 | 40.37 | 42.38 | 73.1 | 29.79 | 80.9 | 41.84 | 88.6 |  |
| COC(=O)[C@H](CCSC)/N=C/C=C/N[C@@H](CCSC)C(=O)OC | 23.37 | 28.73 | 31.61 | 22.05 |  | 29.93 |  | 21.18 | 25.4 |  |
